Assays:
[1] = test system: Leishmania donovani; experiment: Antileishmanial activity against Leishmania donovani MHOM/IN/80/DD8 promastigotes assessed as parasite viability after 48 hrs by Alamar blue assay; format: functional, organism-based; conditions: MHOM/IN/80/DD8, 48 h
In short: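 Late log-phase promastigotes in complete RPMI (10% FCS, L-glutamine/penicillin–streptomycin) with 10% Alamar Blue and a range of compound concentrations, final DMSO <0.5%. Incubated 48 h at 27 °C. Viability read as Alamar Blue reduction by absorbance at 570 and 630 nm.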

[2] = test system: Plasmodium falciparum; experiment: Antiplasmodial activity against multidrug-resistant Plasmodium falciparum W2 infected human erythrocytes after 48 hrs by flow cytometry; format: functional, organism-based; conditions: W2, 48 h
[3] = test system: THP-1; experiment: Cytotoxicity against human THP1 cells assessed as cell viability after 72 hrs by Alamar blue assay; format: cell-based; conditions: THP-1, 72 h
[4] = test system: Leishmania donovani; experiment: Antileishmanial activity against Leishmania donovani MHOM/IN/80/DD8 amastigotes infected in human THP1 cells assessed as decrease of infected macrophages after 72 hrs by Giemsa staining; format: functional, organism-based; conditions: MHOM/IN/80/DD8, THP-1, 72 h
In short: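 THP1 monocytes (10⁵ cells/ml) differentiated to adherent macrophages with phorbol myristate acetate in complete RPMI, 48 h at 37 °C, 6% CO₂. Infected with stationary-phase promastigotes at cell:parasite ratio 1/10 for 24 h, then washed four times. Compound dilutions added in duplicate chambers for 72 h at 37 °C. Cells methanol-fixed and Giemsa-stained. Amphotericin B and DMSO controls included.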

[5] = Selectivity index, ratio of IC50 for human THP1 cells to IC50 for Leishmania donovani MHOM/IN/80/DD8 amastigotes; format: toxicity, cell-based, THP-1; conditions: read-out: Ratio IC50
In short: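 SI Ama computed as IC50 on THP1 cells divided by IC50 on intracellular L. donovani amastigotes, with amastigote IC50 taken from three independent experiments.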

[6] = Selectivity index, ratio of IC50 for human THP1 cells to IC50 for Plasmodium falciparum W2; format: toxicity, cell-based, THP-1; conditions: read-out: Ratio IC50

COc1cc2oc(=O)cc(-c3ccc(O)cc3)c2cc1OC
IC50 [1]: > 67 µM | IC50 [2]: > 67 µM | IC50 [3]: > 67 µM | IC50 [4]: > 67 µM

COc1ccc(-c2cc(=O)oc3cc(OC)c(OC)cc23)cc1OC
selectivity ratio [5]: > 265 | IC50 [1]: > 292 µM | IC50 [2]: > 117 µM | IC50 [3]: > 292 µM | IC50 [4]: 1.1 µM

COc1ccc(-c2cc(=O)oc3ccccc23)cc1OC
selectivity ratio [5]: > 6.7 | IC50 [1]: > 176 µM | IC50 [2]: 12 µM | selectivity ratio [6]: > 14.7 | IC50 [3]: > 176 µM | IC50 [4]: 26.4 µM

COc1ccc2c(-c3ccc(OC)c(OC)c3)cc(=O)oc2c1
IC50 [1]: 25.6 µM | IC50 [2]: 64 µM | selectivity ratio [6]: 1 | IC50 [3]: 64 µM | IC50 [4]: > 25 µM

COc1ccc2oc(=O)cc(-c3ccc(OC)c(OC)c3)c2c1
selectivity ratio [5]: > 29.6 | IC50 [1]: > 160 µM | IC50 [2]: > 160 µM | IC50 [3]: > 160 µM | IC50 [4]: 5.4 µM

COc1ccc(-c2cc(=O)oc3cc(OC)c(OC)c(OC)c23)cc1OC
selectivity ratio [5]: 18.1 | IC50 [1]: > 78 µM | IC50 [2]: 25.8 µM | selectivity ratio [6]: 3 | IC50 [3]: 78 µM | IC50 [4]: 4.3 µM

COc1cc(-c2cc(=O)oc3cc(OC)c(OC)cc23)ccc1O
selectivity ratio [5]: > 4.5 | IC50 [1]: 94.2 µM | IC50 [2]: 22.5 µM | selectivity ratio [6]: > 6.1 | IC50 [3]: > 137 µM | IC50 [4]: 30.4 µM

C[C@@H]1[C@H](O)[C@@H](C)/C=C/C=C/C=C/C=C/C=C/C=C/C=C/[C@H](O[C@@H]2O[C@H](C)[C@@H](O)[C@H](N)[C@@H]2O)C[C@@H]2O[C@](O)(C[C@@H](O)C[C@@H](O)[C@H](O)CC[C@@H](O)C[C@@H](O)CC(=O)O[C@H]1C)C[C@H](O)[C@H]2C(=O)O [AMPHOTERICIN B]
selectivity ratio [5]: 140 | IC50 [3]: 14 µM | IC50 [4]: 0.1 µM
